Compound activity: PubChem, several laboratories
Rows were chosen to be rich in hits. Some 1.2% of all compounds tested hit in one or more screens of this group.
TRPN1 ag – activates the zebrafish TRPN1 channel. HEK293 zebrafish TRPN1-YFP, Fluo-8 calcium fluorescence; 100% = response to 87 µM carbachol. activation, % at 3 µM. 0.18% of 220,000 active;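 active means activation above its plate's cutoff, the mean activation of test wells on that plate plus 3 SD, cut at about 19% in these data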;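 further: 0% = DMSO alone and 100% = 87 µM carbachol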
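System: zebrafish TRPN1-YFP in HEK293 cells / Dosing: 3 µM single point / Timing: dye loading 1 h at 37 °C, then 30 min room temperature / Signal: Fluo-8 calcium fluorescence, excitation 470-495 nm, emission 515-575 nm / Read-out basis: percent activation from peak over basal fluorescence ratio, control-normalized / Control set: high carbachol 87 µM, low DMSO alone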
CRFBP-R2 agonist – CRF-BP/CRF-R2 complex agonism; HEK293 CRF-R2/CRF-BP, calcium dye fluorescence (FLIPR); percent of saturating CRF peptide response; activation, % at 13.2 µM; 0.46% of 350,000 active; AID 588473;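 active means activation of at least 50%, plus an integration ratio under a set limit after plate pattern correction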;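 further: plate controls were neutral control wells without compound for no effect and CRF at EC100 for full effect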
CRFR2-BP antag – antagonists of CRF-binding protein/CRF-R2 receptor complex; HEK293 CRF-R2/CRF-BP, CRF-induced calcium fluorescence; inhibition, % at 11.8 µM; 0.59% of 350,000 active; AID 588475;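 active means inhibition of the ligand-induced calcium signal above about 50% at the single tested concentration, limit read from the data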
TRPML3 ag – agonists of human TRPML3 channel. Q8TDD5. AID 1448. activation, % at 3 µM. 0.29% of 220,000 active. HEK293 TRPML3-YFP, Fluo-8 calcium fluorescence; 100% = the carbachol control signal;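 active means activation above its plate's cutoff, the mean activation of the plate's test wells plus 3 SD, cut at about 12% in these data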;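 further: 0% = DMSO only wells and 100% = carbachol wells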
Target sequence (Q8TDD5 whole entry, looked up): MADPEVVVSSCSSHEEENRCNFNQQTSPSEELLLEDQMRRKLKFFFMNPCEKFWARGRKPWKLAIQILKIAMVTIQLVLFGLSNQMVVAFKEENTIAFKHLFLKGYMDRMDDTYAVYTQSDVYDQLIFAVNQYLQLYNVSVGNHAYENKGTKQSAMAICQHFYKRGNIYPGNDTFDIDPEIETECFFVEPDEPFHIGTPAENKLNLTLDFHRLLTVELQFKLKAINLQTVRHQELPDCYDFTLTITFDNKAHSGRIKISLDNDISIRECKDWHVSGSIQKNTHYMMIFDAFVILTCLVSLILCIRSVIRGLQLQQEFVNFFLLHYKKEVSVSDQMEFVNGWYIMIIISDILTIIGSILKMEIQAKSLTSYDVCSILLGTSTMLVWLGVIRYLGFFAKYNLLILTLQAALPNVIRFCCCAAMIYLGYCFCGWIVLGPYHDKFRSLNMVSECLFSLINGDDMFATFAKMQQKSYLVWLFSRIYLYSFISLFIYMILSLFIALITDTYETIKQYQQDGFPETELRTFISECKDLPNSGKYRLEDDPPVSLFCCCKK
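system = HEK293 cells stably carrying human TRPML3-YFP | doses = one concentration, 3 µM nominal, 0.3% DMSO | timing = dye loading 1 h 37 °C then 30 min ambient, 125 s read | detection = Fluo-8 calcium dye fluorescence, ex 470-495, em 515-575 nm | benchmarks = high control carbachol 87 µM, low control DMSO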
* hit, by the source's call.

Screening CN(Cc1nc(-c2cccnc2)no1)S(=O)(=O)c1ccccc1 returned TRPN1 ag 1, CRFBP-R2 agonist 0, CRFR2-BP antag -1 and TRPML3 ag 1.
For CCOc1ccc(C(=O)Nc2c3c(nn2-c2ccc(C)cc2)CS(=O)C3)cc1OCC (stereo not given) the results were TRPN1 ag 0, CRFBP-R2 agonist -2, CRFR2-BP antag -1 and TRPML3 ag 0.
COCCNC(=O)c1ccc(CN2CCc3ccccc3C2)cc1 was read as TRPN1 ag 0, CRFBP-R2 agonist -2, CRFR2-BP antag 10 and TRPML3 ag 1.
Screening O=S1(=O)N=C(N(CCO)/N=C/c2ccc(Cl)cc2)c2ccccc21 returned CRFBP-R2 agonist -3 and CRFR2-BP antag -19.
`CC(C)NC(=O)N(C)C[C@H]1Oc2c(NC(=O)Nc3ccc4c(c3)OCO4)cccc2C(=O)N([C@H](C)CO)C[C@@H]1C` gave CRFBP-R2 agonist -1 and CRFR2-BP antag -5.
COc1cc(/C=C2\C(=O)N(c3ccc(NC(C)=O)cc3)N=C2c2ccccc2)ccc1O was read as TRPN1 ag 1, CRFBP-R2 agonist 0, CRFR2-BP antag 68* and TRPML3 ag 0.
`CCCSc1nc2sc3c(c2c(=O)[nH]1)CCN(Cc1ccccc1)C3` gave TRPN1 ag 3, CRFBP-R2 agonist 44, CRFR2-BP antag -14 and TRPML3 ag 4.
O=C(O)C1Nc2c(Cl)cc(Cl)c(Cl)c2C2C=CCC12 (stereo not given) was read as CRFBP-R2 agonist 2 and CRFR2-BP antag 6.
C=CCN1C(=O)/C(=C/c2ccc(O)c(OC)c2)S/C1=N/c1nccs1 was read as TRPN1 ag 32*, CRFBP-R2 agonist 45, CRFR2-BP antag -68 and TRPML3 ag 16*.
Cc1ccc(S(=O)(=O)n2nc(OC(=O)c3ccco3)cc2N)cc1 was read as TRPN1 ag -1, CRFBP-R2 agonist 8, CRFR2-BP antag 60* and TRPML3 ag 1.
N/C(=N\OC(=O)Cc1cccs1)c1cccc([N+](=O)[O-])c1 was read as TRPN1 ag 0, CRFBP-R2 agonist 4, CRFR2-BP antag -22 and TRPML3 ag 0.
Screening O=C(Cc1ccccc1)Nn1c(-c2ccccc2F)nc2ccccc2c1=O returned TRPN1 ag 2, CRFBP-R2 agonist -5, CRFR2-BP antag 7 and TRPML3 ag 1.
CCN(CC(=O)Nc1ccc(NC(C)=O)cc1)C(=O)c1ccc(=O)n(C)n1 was read as CRFBP-R2 agonist 0 and CRFR2-BP antag 98*.
COC(=O)c1sc(-c2ccc(C(C)(C)C)cc2)cc1NC(=O)COCC(=O)O was read as TRPN1 ag 2, CRFBP-R2 agonist 1, CRFR2-BP antag 60* and TRPML3 ag 1.
`Cc1ccc(-c2nnc(-c3cccnc3)o2)cc1` gave CRFBP-R2 agonist -1 and CRFR2-BP antag -6.
For Clc1ccc2c(SCC3CO3)c3ccccc3nc2c1 (stereo not given) the results were CRFBP-R2 agonist -5 and CRFR2-BP antag -29.
CCn1cc(C(=O)NCCCN(CC(C)C)CC(C)C)c(=O)c2cc(S(=O)(=O)N(C)C3CCCCC3)ccc21 was read as CRFBP-R2 agonist 76* and CRFR2-BP antag -65.
COc1ccc(NC(=O)/C(C#N)=C\c2ccc(N3CCOCC3)o2)cc1 was read as TRPN1 ag 49*, CRFBP-R2 agonist 223*, CRFR2-BP antag -279 and TRPML3 ag 40*.
For S=C(NC1CCCCC1)N1CCOCCOCCN(C(=S)NC2CCCCC2)CCOCCOCC1 the results were TRPN1 ag 1, CRFBP-R2 agonist 3, CRFR2-BP antag 115* and TRPML3 ag 10.
For CCOC(=O)c1c(-c2ccccc2)csc1NC(=O)/C(C#N)=C\c1ccc(O)c(OC)c1 the results were CRFBP-R2 agonist 132* and CRFR2-BP antag -51.
C=CCOc1ccc(C=NNc2ccc(S(=O)(=O)Nc3ccccc3C(=O)O)cc2[N+](=O)[O-])cc1OC was read as CRFBP-R2 agonist 0 and CRFR2-BP antag 67*.
For O=C(Nc1ccc(Br)cc1)c1ccc(N2C(=O)C3CC=CCC3C2=O)cc1 (stereo not given) the results were TRPN1 ag 10, CRFBP-R2 agonist 2, CRFR2-BP antag -3 and TRPML3 ag 4.
For CCOC(=O)C1=C(Cc2ccc(OC)cc2)C(=O)c2ccccc2C1=O the results were TRPN1 ag 3, CRFBP-R2 agonist 61*, CRFR2-BP antag -92 and TRPML3 ag 2.
Screening O=[N+]([O-])c1ccc(-c2ccc(/C=N/Nc3nc(N4CCCC4)nc(N4CCCC4)n3)o2)cc1 returned TRPN1 ag 2, CRFBP-R2 agonist 129*, CRFR2-BP antag -113 and TRPML3 ag 1.
CN(C)c1ccc(/C=N/N(CCO)C2=NS(=O)(=O)c3ccccc32)cc1 was read as CRFBP-R2 agonist 140* and CRFR2-BP antag -135.
